ChEMBL document CHEMBL3864121, “Development of ebsulfur analogues as potent antibacterials against methicillin-resistant Staphylococcus aureus” (Bioorg Med Chem, 2016)
Converted amounts (≈) assume the structure as drawn.

Legend:
Assay type in all cases: functional
[1] = test system: Staphylococcus aureus; experiment: Antibacterial activity against methicillin-sensitive Staphylococcus aureus ATCC 6538 measured after overnight incubation by broth double-dilution method
Outline: (§1)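 MIC by broth double-dilution in liquid Mueller-Hinton medium. Values are reported in µg/mL.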

[2] = test system: Staphylococcus aureus; experiment: Antibacterial activity against methicillin-sensitive Staphylococcus aureus ATCC 25923 measured after overnight incubation by broth double-dilution method; outline: as §1
[3] = test system: Staphylococcus aureus; experiment: Antibacterial activity against methicillin-sensitive Staphylococcus aureus ATCC 29213 measured after overnight incubation by broth double-dilution method; outline: as §1
[4] = test system: Staphylococcus aureus; experiment: Antibacterial activity against methicillin-resistant Staphylococcus aureus ATCC 33591 measured after overnight incubation by broth double-dilution method; outline: as §1
[5] = test system: Staphylococcus aureus; experiment: Antibacterial activity against methicillin-resistant Staphylococcus aureus 1 measured after overnight incubation by broth double-dilution method; outline: as §1
[6] = test system: Staphylococcus aureus; experiment: Antibacterial activity against methicillin-resistant Staphylococcus aureus 2 measured after overnight incubation by broth double-dilution method; outline: as §1
[7] = test system: Staphylococcus aureus; experiment: Antibacterial activity against methicillin-resistant Staphylococcus aureus BRS3 measured after overnight incubation by broth double-dilution method; outline: as §1
[8] = test system: Staphylococcus aureus; experiment: Antibacterial activity against methicillin-resistant Staphylococcus aureus C1 measured after overnight incubation by broth double-dilution method; outline: as §1
[9] = test system: Staphylococcus aureus; experiment: Antibacterial activity against methicillin-resistant Staphylococcus aureus C2 measured after overnight incubation by broth double-dilution method; outline: as §1
[10] = test system: Staphylococcus aureus; experiment: Antibacterial activity against methicillin-resistant Staphylococcus aureus C7 measured after overnight incubation by broth double-dilution method; outline: as §1
[11] = test system: Staphylococcus aureus; experiment: Antibacterial activity against methicillin-resistant Staphylococcus aureus C14 measured after overnight incubation by broth double-dilution method; outline: as §1
[12] = test system: Staphylococcus aureus; experiment: Antibacterial activity against methicillin-resistant Staphylococcus aureus C16 measured after overnight incubation by broth double-dilution method; outline: as §1
[13] = test system: Staphylococcus aureus; experiment: Antibacterial activity against methicillin-resistant Staphylococcus aureus C19 measured after overnight incubation by broth double-dilution method; outline: as §1
[14] = test system: Staphylococcus aureus; experiment: Antibacterial activity against methicillin-resistant Staphylococcus aureus G1 measured after overnight incubation by broth double-dilution method; outline: as §1
[15] = test system: Staphylococcus aureus; experiment: Antibacterial activity against methicillin-resistant Staphylococcus aureus G6 measured after overnight incubation by broth double-dilution method; outline: as §1
[16] = test system: Staphylococcus aureus; experiment: Antibacterial activity against methicillin-resistant Staphylococcus aureus G12 measured after overnight incubation by broth double-dilution method; outline: as §1
[17] = test system: Staphylococcus aureus; experiment: Antibacterial activity against methicillin-resistant Staphylococcus aureus G14 measured after overnight incubation by broth double-dilution method; outline: as §1
[18] = test system: Staphylococcus aureus; experiment: Antibacterial activity against methicillin-resistant Staphylococcus aureus NRS4 measured after overnight incubation by broth double-dilution method; outline: as §1
[19] = test system: Staphylococcus aureus; experiment: Antibacterial activity against methicillin-resistant Staphylococcus aureus NRS51 measured after overnight incubation by broth double-dilution method; outline: as §1
[20] = test system: Staphylococcus aureus; experiment: Antibacterial activity against methicillin-resistant Staphylococcus aureus NRS77 measured after overnight incubation by broth double-dilution method; outline: as §1
[21] = test system: Staphylococcus aureus; experiment: Antibacterial activity against methicillin-resistant Staphylococcus aureus S14 measured after overnight incubation by broth double-dilution method; outline: as §1
[22] = test system: Staphylococcus aureus; experiment: Antibacterial activity against methicillin-resistant Staphylococcus aureus S17 measured after overnight incubation by broth double-dilution method; outline: as §1
[23] = test system: Staphylococcus aureus; experiment: Antibacterial activity against methicillin-resistant Staphylococcus aureus S22 measured after overnight incubation by broth double-dilution method; outline: as §1
[24] = test system: Staphylococcus aureus; experiment: Antibacterial activity against methicillin-resistant Staphylococcus aureus S24 measured after overnight incubation by broth double-dilution method; outline: as §1
[25] = test system: Staphylococcus aureus; experiment: Antibacterial activity against methicillin-resistant Staphylococcus aureus USA100 measured after overnight incubation by broth double-dilution method; outline: as §1
[26] = test system: Staphylococcus aureus; experiment: Antibacterial activity against methicillin-resistant Staphylococcus aureus USA200 measured after overnight incubation by broth double-dilution method; outline: as §1
[27] = test system: Staphylococcus aureus; experiment: Antibacterial activity against methicillin-resistant Staphylococcus aureus USA300 measured after overnight incubation by broth double-dilution method; outline: as §1
[28] = test system: Staphylococcus aureus; experiment: Antibacterial activity against methicillin-resistant Staphylococcus aureus USA600 measured after overnight incubation by broth double-dilution method; outline: as §1
[29] = test system: Staphylococcus epidermidis; experiment: Antibacterial activity against Staphylococcus epidermidis ATCC 35984 measured after overnight incubation by broth double-dilution method; settings: RP62A
Outline: (§2)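 MIC by broth double-dilution in Mueller-Hinton medium. Re-testing at the time-kill inoculum used 1×10^6 CFU/mL.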

[30] = test system: Enterococcus faecalis; experiment: Antibacterial activity against Enterococcus faecalis ATCC 29212 measured after overnight incubation by broth double-dilution method; outline: as §2
[31] = test system: Enterococcus faecalis; experiment: Antibacterial activity against Enterococcus faecalis ATCC 49533 measured after overnight incubation by broth double-dilution method; outline: as §2
[32] = test system: Enterococcus faecium; experiment: Antibacterial activity against Enterococcus faecium BM4105-RF measured after overnight incubation by broth double-dilution method; outline: as §1
[33] = test system: Enterococcus; experiment: Antibacterial activity against Vancomycin-resistant Enterococcus measured after overnight incubation by broth double-dilution method; outline: as §1
[34] = test system: Listeria monocytogenes; experiment: Antibacterial activity against Listeria monocytogenes ATCC 19115 measured after overnight incubation by broth double-dilution method; outline: as §2
[35] = test system: Mycolicibacterium smegmatis; experiment: Antibacterial activity against Mycobacterium smegmatis MC2-155 measured after overnight incubation by broth double-dilution method; settings: str. MC2 155; outline: as §1

SMILES | MIC [1] [µg/mL] | MIC [2] [µg/mL] | MIC [3] [µg/mL] | MIC [4] [µg/mL] | MIC [5] [µg/mL] | MIC [6] [µg/mL] | MIC [7] [µg/mL] | MIC [8] [µg/mL] | MIC [9] [µg/mL] | MIC [10] [µg/mL] | MIC [11] [µg/mL] | MIC [12] [µg/mL] | MIC [13] [µg/mL] | MIC [14] [µg/mL] | MIC [15] [µg/mL] | MIC [16] [µg/mL] | MIC [17] [µg/mL] | MIC [18] [µg/mL] | MIC [19] [µg/mL] | MIC [20] [µg/mL] | further results
O=c1c2ccccc2sn1CCCc1ccccc1 | 3.9 (≈ 14.5 µM) | 2 (≈ 7.42 µM) | 2 (≈ 7.42 µM) | 1 (≈ 3.71 µM) | 0.5 (≈ 1.86 µM) | 2 (≈ 7.42 µM) | 3.9 (≈ 14.5 µM) | 2 (≈ 7.42 µM) | 2 (≈ 7.42 µM) | 2 (≈ 7.42 µM) | 3.9 (≈ 14.5 µM) | 3.9 (≈ 14.5 µM) | 2 (≈ 7.42 µM) | 0.5 (≈ 1.86 µM) | 2 (≈ 7.42 µM) | 2 (≈ 7.42 µM) | 2 (≈ 7.42 µM) | 2 (≈ 7.42 µM) | 2 (≈ 7.42 µM) | 2 (≈ 7.42 µM) | MIC [21]: ≤ 0.25 µg/mL; MIC [22]: 2 µg/mL (≈ 7.42 µM); MIC [23]: 3.9 µg/mL (≈ 14.5 µM); MIC [24]: 2 µg/mL (≈ 7.42 µM); MIC [25]: 2 µg/mL (≈ 7.42 µM); MIC [26]: 3.9 µg/mL (≈ 14.5 µM); MIC [27]: 2 µg/mL (≈ 7.42 µM); MIC [28]: 3.9 µg/mL (≈ 14.5 µM); MIC [29]: 2 µg/mL (≈ 7.42 µM); MIC [30]: 15.6 µg/mL (≈ 57.9 µM); MIC [31]: > 125 µg/mL; MIC [32]: 15.6 µg/mL (≈ 57.9 µM); MIC [33]: 0.5 µg/mL (≈ 1.86 µM); MIC [34]: 2 µg/mL (≈ 7.42 µM); MIC [35]: 3.9 µg/mL (≈ 14.5 µM)
CC(C)CCn1c(=O)c2ccccc2[s+]1[O-] (stereo not given) | > 125 | > 125 | > 125 | > 125 | > 125 | > 125 | > 125 | > 125 | > 125 | > 125 | > 125 | > 125 | > 125 | > 125 | > 125 | > 125 | > 125 | > 125 | > 125 | > 125 | MIC [21]: > 125 µg/mL; MIC [22]: > 125 µg/mL; MIC [23]: > 125 µg/mL; MIC [24]: > 125 µg/mL; MIC [25]: > 125 µg/mL; MIC [26]: > 125 µg/mL; MIC [27]: > 125 µg/mL; MIC [28]: > 125 µg/mL; MIC [29]: > 125 µg/mL; MIC [30]: > 125 µg/mL; MIC [31]: > 125 µg/mL; MIC [32]: > 125 µg/mL; MIC [33]: > 125 µg/mL; MIC [34]: > 125 µg/mL; MIC [35]: > 125 µg/mL
